Measurements published in ChEMBL document CHEMBL2413075, “Structure activity relationship study of benzo[d]thiazol-2(3H)one based σ receptor ligands” (Bioorg Med Chem Lett, 2013).

Assays:
[1] = molecular target: Sigma non-opioid intracellular receptor 1 (Rattus norvegicus, UniProt Q9R0C9); experiment: Displacement of [3H](+)-pentazocine from sigma 1 receptor in rat liver membranes; format: cell membranes, Membrane
How it was run: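 Rat liver membranes in a 96-well high-throughput format. Sigma-1 sites labeled with 5 nM [3H](+)-pentazocine. Nonspecific binding defined with 10 μM haloperidol. Ki values derived from displacement.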

Rattus norvegicus = species on record: Rattus norvegicus; experiment: Selectivity ratio of Ki for sigma 2 receptor in rat liver membranes to Ki for sigma 1 receptor in rat liver membranes; format: cell membranes; conditions: Membrane
[2] = Displacement of [3H]DTG from sigma 2 receptor in rat liver membranes; format: cell membranes, Membrane
How it was run: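 Rat liver membranes in a 96-well high-throughput format. Sigma-2 sites labeled with 5 nM [3H]DTG, with 300 nM (+)-pentazocine present to mask sigma-1. Nonspecific binding defined with 10 μM haloperidol. Ki values derived from displacement.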

Cavia porcellus = species on record: Cavia porcellus; experiment: Selectivity ratio of Ki for sigma 2 receptor in guinea pig brain membranes to Ki for sigma 1 receptor in guinea pig brain membranes; format: cell membranes
[3] = Binding affinity to sigma 2 receptor in guinea pig brain membranes; format: cell membranes, Cavia porcellus, Membrane

Sigma non-opioid intracellular receptor 1, sequence (Q9R0C9 whole entry): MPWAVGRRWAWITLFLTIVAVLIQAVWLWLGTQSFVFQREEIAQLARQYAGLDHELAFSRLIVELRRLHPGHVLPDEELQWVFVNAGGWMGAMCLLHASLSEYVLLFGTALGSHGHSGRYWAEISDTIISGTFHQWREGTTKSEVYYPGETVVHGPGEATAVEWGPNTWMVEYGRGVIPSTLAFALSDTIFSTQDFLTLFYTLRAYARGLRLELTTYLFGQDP

Row | SMILES | Ki [1] | Ratio Ki (Rattus norvegicus) | Ki [2] | Ratio Ki (Cavia porcellus) | Ki [3]
1 | CCCC(=O)c1ccc2c(c1)sc(=O)n2CCCCCN1CCCCCC1 | 16.3 nM | 0.4 | 5.7 nM | – | –
2 | CCCC(=O)c1ccc2c(c1)sc(=O)n2CCCCCCN1CCCCCC1 | 10.8 nM | 0.2 | 2.3 nM | – | –
3 | CCC(=O)c1ccc2c(c1)sc(=O)n2CCCCCN1CCCCCC1 | 12.2 nM | 0.7 | 8.3 nM | – | –
4 | O=c1sc2cc(CCCF)ccc2n1CCN1CCCCCC1 | – | 486 | – | – | –
5 | CCCC(=O)c1ccc2c(c1)sc(=O)n2CCCCN1CCCCCC1 | 4.8 nM | 4.5 | 21.6 nM | – | –
6 | O=c1sc2ccccc2n1CCCN1CCCCCC1 | 4.1 nM | 43 | 177 nM | – | –
7 | CCCCc1ccc2c(c1)sc(=O)n2CCCCCCN1CCCCCC1 | 12 nM | 0.3 | 4.1 nM | – | –
8 | O=c1sc2ccccc2n1CCCCCN1CCCCCC1 | 7 nM | 0.4 | 2.5 nM | – | –
9 | O=c1sc2ccccc2n1CCN1CCCCCCC1 | 9.7 nM | 74 | 716 nM | – | –
10 | O=c1sc2ccccc2n1CCN1CCCC1 | 578 nM | 14 | 8260 nM | – | –
11 | CCC(=O)c1ccc2c(c1)sc(=O)n2CCN1CCCCCC1 | 4.5 nM | 484 | 2180 nM | – | –
12 | CCCc1ccc2c(c1)sc(=O)n2CCCN1CCCCCC1 | 1.4 nM | 13 | 17.2 nM | – | –
13 | CCCc1ccc2c(c1)sc(=O)n2CCN1CCCCCC1 | 1.6 nM | 169 | 270 nM | > 1000 | > 1000 nM
14 | CCC(=O)c1ccc2c(c1)sc(=O)n2CCCCN1CCCCCC1 | 10.3 nM | 3 | 30.3 nM | – | –
15 | CCCCc1ccc2c(c1)sc(=O)n2CCCN1CCCCCC1 | 2.2 nM | 7 | 15.3 nM | – | –
16 | CCC(=O)c1ccc2c(c1)sc(=O)n2CCCCCCN1CCCCCC1 | 10.4 nM | 0.1 | 1.1 nM | – | –
17 | CCCc1ccc2c(c1)sc(=O)n2CCCCCN1CCCCCC1 | 4.6 nM | 0.3 | 1.6 nM | – | –
18 | O=c1sc2ccccc2n1CCCCCCN1CCCCCC1 | 7.5 nM | 0.3 | 2.4 nM | – | –
19 | CCC(=O)c1ccc2c(c1)sc(=O)n2CCN1CCCC1 | 116 nM | 41 | 4790 nM | – | –
20 | CCCc1ccc2c(c1)sc(=O)n2CCCCCCN1CCCCCC1 | 6.3 nM | 0.4 | 2.3 nM | – | –
21 | CCCC(=O)c1ccc2c(c1)sc(=O)n2CCCN1CCCCCC1 | 2.6 nM | 39 | 104 nM | – | –
22 | CCCCc1ccc2c(c1)sc(=O)n2CCCCN1CCCCCC1 | 1.9 nM | 2.4 | 4.4 nM | – | –
23 | O=c1sc2ccccc2n1CCCCN1CCCCCC1 | 3.2 nM | 31 | 101 nM | – | –
24 | CCCc1ccc2c(c1)sc(=O)n2CCCCN1CCCCCC1 | 6.1 nM | 0.7 | 4.3 nM | – | –
25 | CCC(=O)c1ccc2c(c1)sc(=O)n2CCCN1CCCCCC1 | 3.7 nM | 83 | 305 nM | – | –
